In article PMC2908238 (Journal of neurochemistry, 2010):

Experiments:
[1] = Electron microscopy, morphology of assemblies; format: physicochemical; conditions: EM, 10 µM peptide, pH 7.4, 25°C, agitation 200 rpm; for Morphology after 72 h of incubation: 72 h (Aβ40 analogues)
Outline: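 Peptide from HFIP films, dissolved in 60 mM NaOH, diluted with water, sonicated 1 min, adjusted to 10 µM in 20 mM sodium phosphate pH 7.4; incubated 25°C with 200 rpm orbital shaking. Aliquots adsorbed 20 min on glow-discharged carbon-coated Formvar grids, wicked, fixed 2.5% glutaraldehyde 4 min, stained 1% uranyl acetate 3 min, air-dried; transmission EM.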

[2] = Dynamic light scattering; format: physicochemical; conditions: 10 µM peptide, pH 7.4, filtered 20 nm, quiescent incubation
Outline: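 HFIP-treated peptide films dissolved in 60 mM NaOH, diluted with water, sonicated 1 min, then brought to 10 µM in 20 mM sodium phosphate, pH 7.4. Passed through 20-nm filter before first reading; kept at room temperature, no agitation, up to 14 days. 633-nm He-Ne laser, 90° scattering, multitau correlator; size distribution from regularization deconvolution. Representative of two independent experiments.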

[3] = 5 µM, 37°C, without agitation, ref Ciccotosto et al. 2004; cited from earlier work

Substance	Morphology after 72 h of incubation [1]	DLS intensity spikes (fibril formation) after 7 days ([2]; 7 days)	Hydrodynamic radius (RH) of particles after 7 days ([2]; DLS, 7 days)	Hydrodynamic radius (RH) of particles after 14 days ([2]; DLS, 14 days)	Morphology after 24 h of incubation ([1]; 24 h (Aβ42 analogues))	Morphology initially and after 72 h of incubation [3]
Aβ40: wild-type amyloid β-protein, 40-residue alloform, synthesized by Fmoc chemistry	did not change					
Aβ42: wild-type amyloid β-protein, 42-residue alloform, synthesized by Fmoc chemistry		no intensity spikes	the same distribution	100–200 nm	abundant fibrils	non-fibrillar morphology
[Val^35]Aβ40: Aβ40 analogue with Met^35 substituted by Val	mixture of oligomers and fibrils					
